# Laboratory results published in ChEMBL document CHEMBL1145492, “Comparison of the phosphorylation of 4'-ethynyl 2',3'-dihydro-3'-deoxythymidine with that of other anti-human immunodeficiency virus thymidine analogs” (Antimicrob Agents Chemother, 2007).
# Tests used:
# [1] = substrate: Cc1cn([C@H]2C=C[C@@H](COP(=O)(O)O)O2)c(=O)[nH]c1=O; assay: (§1) Activity for human recombinant TMP kinase
# In short: (§2)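 Substrate ranges were TMP 6.25–100 μM and analog MPs 6.25–250 μM. Reactions were stopped at various times with TCA and neutralized with trioctylamine/trichlorotrifluoroethane. Km and kcat came from Lineweaver-Burk plots. Relative efficiency is kcat/Km with D4TMP as 100%. Mean ± SD of three experiments.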
# [2] = substrate: Cc1cn([C@H]2C[C@H](N=[N+]=[N-])[C@@H](COP(=O)(O)O)O2)c(=O)[nH]c1=O; assay: as §1; in short: as §2
# [3] = substrate: Cc1cn([C@H]2C[C@H](O)[C@@H](COP(=O)(O)O)O2)c(=O)[nH]c1=O; assay: as §1; in short: as §2
protein,measurement,setting,value
"Thymidylate kinase (Homo sapiens), P23919 (protein) MAARRGALIVLEGVDRAGKSTQSRKLVEALCAAGHRAELLRFPERSTEIGKLLSSYLQKKSDVEDHSVHLLFSANRWEQVPLIKEKLSQGVTLVVDRYAFSGVAFTGAKENFSLDWCKQPDVGLPKPDLVLFLQLQLADAAKRGAFGHERYENGAFQERALRCFHQLMKDTTLNWKMVDASKSIEAVHEDIRVLSEDAIRTATEKPLGELWK",Km,[1],22 µM
same,kcat,[1],0.093 s⁻¹
same,Km,[2],7.6 µM
same,kcat,[2],0.018 s⁻¹
same,Km,[3],8.3 µM
same,kcat,[3],1.8 s⁻¹
